Screens as filed in PubChem BioAssay.
Sampled rows, rich in hits. Any-hit rate of the full collection: about 2.3%.
DENV2 CPE rescue: inhibitors of DENV2 cytopathic effect. DENV2-infected cells, cytopathic effect rescue, plate reader. AID 651640. CPE inhibition, % at 9.99 µM. 350,000 tested, 1.7% active; in the data active means CPE inhibition above about 20%, passing the limit was not always enough; tested in BHK-21 cells;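 further: 0% = median of neutral control wells and 100% = median of positive control wells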
CFTR F508del cor: correctors of CFTR F508del function in bronchial epithelial cells; CFBE cells, YFP halide quenching; stimulated with forskolin plus potentiator P3; % fluorescence drop versus neutral controls; activity (quench increase), % at 7.58 µM; 350,000 tested, 0.36% active; AID 720511;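 active means mean added fluorescence quench of at least 8% versus neutral control, with both replicates also reaching 8%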;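 further: cells transiently co-express mutant CFTR-F508del with the halide-sensitive YFP; corrector assay measuring rescue of mutant channel to the surface after 24 h compound exposure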
PDI turbidity: PDI (human) enzyme inhibition | P07237 | PDI insulin aggregation turbidity, A650, 90 min | inhibition, % at 10 µM | 350,000 tested, 0.052% active | AID 588391;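 active means mean inhibition across replicates of 30% or more, whatever share of single replicates reach that level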
Target sequence (P07237 whole entry, looked up): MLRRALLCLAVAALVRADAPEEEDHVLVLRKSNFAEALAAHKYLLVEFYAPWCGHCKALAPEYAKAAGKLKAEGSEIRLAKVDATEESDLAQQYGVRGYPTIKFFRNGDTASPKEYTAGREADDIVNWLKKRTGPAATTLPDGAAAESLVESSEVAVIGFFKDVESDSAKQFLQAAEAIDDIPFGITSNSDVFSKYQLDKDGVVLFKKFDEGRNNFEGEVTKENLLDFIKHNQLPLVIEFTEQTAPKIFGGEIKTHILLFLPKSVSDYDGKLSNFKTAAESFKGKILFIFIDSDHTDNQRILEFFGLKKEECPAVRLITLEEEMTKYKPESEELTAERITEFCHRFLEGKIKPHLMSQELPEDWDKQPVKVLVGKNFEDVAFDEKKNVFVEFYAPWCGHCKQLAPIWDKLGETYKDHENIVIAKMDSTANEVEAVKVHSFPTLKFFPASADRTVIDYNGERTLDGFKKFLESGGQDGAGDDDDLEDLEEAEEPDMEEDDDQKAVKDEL
ERp5 block: inhibitors of human ERp5 | Q15084 | ERp5 insulin aggregation, absorbance 650 nm, 90 min | inhibition, % at 9.99 µM | 350,000 tested, 0.05% active | AID 651711;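 active means mean replicate inhibition above about 25%, with every replicate also reaching it, limit read from the data, passing the limit was not always enough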
Cneo AK release: Cryptococcus neoformans lysis via adenylate kinase release; C. neoformans lysis, adenylate kinase release luminescence, 4 h; normalised: neutral wells 0, clomiphene wells 100; lysis activity, % at 15 µM; 360,000 tested, 0.2% active; AID 651654;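 active means mean lysis activity across replicates of at least 80%, whatever share of replicates individually reach that level; inactive means mean lysis activity below 80%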
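Signal: Adenylate kinase release luminescence | Assay system: Log-phase Cryptococcus neoformans yeast cells | Input: Cells at 5 × 10^6 per mL | Buffer or medium: Fresh YPD growth medium | Compound: Single dose | Schedule: Static 4 h at 37 °C with compound, 1 h detection | Controls: Clomiphene | Read-out: Luminescence rise reflecting yeast cell lysis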
Statin myotox sup: protects C2C12 myotubes from simvastatin toxicity | rescue of ATP level, % at 7.49 µM | 330,000 tested, 0.78% active | ATP luminescence, 48 h; scaled: DMSO 0, geranylgeraniol control 100;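 active means mean ATP rescue above about 67%, or every replicate alone reaching that limit, limit read from the data, passing the limit was not always enough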;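 further: myotubes were challenged with 10 µM simvastatin during compound exposure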
Active calls of the source: *; / = not tested or not shown; ! = a repeat was not active.

SMILES | DENV2 CPE rescue | CFTR F508del cor | PDI turbidity | ERp5 block | Cneo AK release | Statin myotox sup
CS(=O)(=O)N(Cc1ccc(C(=O)NN=C2CCCCCC2)cc1)c1ccccc1 | 110* | 0 | 12 | 3 | -3 | -19
CC(C)(C)C(=O)Nc1ccccc1N1CCN(C(=O)c2ccc(Cl)cc2)CC1 | / | / | -39 | / | 3 | 127*
CC1CC(c2ccccc2)n2nc(N3C(=O)c4ccccc4C3=O)nc2N1 (stereo not given) | / | / | 16 | / | 7 | 101*
C[C@H]1CN([C@@H](C)CO)C(=O)CCCn2cc(nn2)CO[C@H]1CN(C)C(=O)c1ccc2ccn(C)c2c1 | / | 1 | / | / | / | -1
CCOc1cc(C(=O)Nc2cccc3ncccc23)cc(OCC)c1OCC | 3 | -2 | 1 | -1 | -1 | 107*
CCC(=O)Nc1ccc2c(c1)OC[C@@H](C)N(C(C)=O)C[C@@H](C)[C@H](OC)CN(C)C2=O | -8 | 0 | / | -3 | 49 | -9
C[C@H](CO)N1C[C@H](C)[C@H](CN(C)Cc2ccncc2)Oc2ncc(/C=C/c3ccccc3)cc2C1=O | 23* | -3 | / | 2 | -1 | 19
COc1ccccc1C(CNC(=O)c1cccc(S(=O)(=O)N2CCCc3ccccc32)c1)N(C)C (stereo not given) | -1 | -5 | 4 | -12 | -3 | -8
O=S(=O)(Nc1ccccc1)c1cccc2nonc12 | -3 | -6 | -12 | 8 | 0 | 3
Cn1cnc(S(=O)(=O)N2CCCCN3[C@H](CO)[C@@H](c4ccc(-c5ccccc5)cc4)[C@H]3C2)c1 | 26* | 1 | / | -3 | -2 | /
O=C(C[C@@H]1CC[C@H]2[C@@H](COC[C@H](O)CN2C(=O)c2ccncc2)O1)Nc1ccc(-c2ccccc2)cc1 | 28* | 2 | / | 1 | 1 | -54
O=C(COC(=O)c1cc(Cl)nc2ccccc12)c1ccc(Cl)cc1 | 63* | -3 | -10 | 0 | 5 | 2
COc1ccc(Br)cc1/C=N/NC(=O)C(c1ccncc1)N1CCOCC1 (stereo not given) | 98* | -1 | -7 | -3 | 1 | 9
O=C(Cc1cccnc1)N[C@H]1CC[C@@H](CCn2cc(-c3ccccc3F)nn2)O[C@H]1CO | 7 | 0 | / | 3 | 6 | 3
C/C=C/c1cnc2c(c1)C(=O)N([C@@H](C)CO)C[C@@H](C)[C@@H](CN(C)C(=O)Cc1ccccc1)O2 | -8 | -3 | / | 4 | 55 | -6
COc1ccc(C(=O)Nc2ccc(NC(=O)c3cccc(OC)c3)cn2)cc1 | 2 | -1 | 0 | -6 | -1 | -15
O=C(C[C@@H]1CC[C@@H]2[C@H](COC[C@@H](O)CN2C(=O)Nc2ccc(Cl)c(Cl)c2)O1)NCc1ccc(Cl)c(Cl)c1 | -20 | -1 | / | -19 | -2 | -10
CCCCNC(=O)c1onc(CS(=O)(=O)c2ccccn2)c1C(=O)NCCCC | 40* | 1 | -1 | -8 | -4 | -1
Cc1ccc(CN(Cc2ccco2)C(=O)c2ccco2)cc1 | 1 | -1 | -1 | 2 | 1 | -1
C/C=C/c1ccc([C@@H]2[C@@H](CO)N(C(=O)CN(C)C)C23CN(C(=O)C2CCOCC2)C3)cc1 | -4 | 5 | / | 3 | / | /
O=C(NCC1CCCCC1)[C@H]1[C@H](CO)[C@H]2Cn3c(cccc3=O)[C@@H]1N2CCc1ccccc1 | 109* | / | / | -1 | -3 | -5
